Experimental data pooled from the literature.
Protocols differ between the studies behind these lines.
Target: Dual specificity tyrosine-phosphorylation-regulated kinase 2 (DYRK2, Homo sapiens, UniProt Q92630)
One construct used (Q92630 1-601): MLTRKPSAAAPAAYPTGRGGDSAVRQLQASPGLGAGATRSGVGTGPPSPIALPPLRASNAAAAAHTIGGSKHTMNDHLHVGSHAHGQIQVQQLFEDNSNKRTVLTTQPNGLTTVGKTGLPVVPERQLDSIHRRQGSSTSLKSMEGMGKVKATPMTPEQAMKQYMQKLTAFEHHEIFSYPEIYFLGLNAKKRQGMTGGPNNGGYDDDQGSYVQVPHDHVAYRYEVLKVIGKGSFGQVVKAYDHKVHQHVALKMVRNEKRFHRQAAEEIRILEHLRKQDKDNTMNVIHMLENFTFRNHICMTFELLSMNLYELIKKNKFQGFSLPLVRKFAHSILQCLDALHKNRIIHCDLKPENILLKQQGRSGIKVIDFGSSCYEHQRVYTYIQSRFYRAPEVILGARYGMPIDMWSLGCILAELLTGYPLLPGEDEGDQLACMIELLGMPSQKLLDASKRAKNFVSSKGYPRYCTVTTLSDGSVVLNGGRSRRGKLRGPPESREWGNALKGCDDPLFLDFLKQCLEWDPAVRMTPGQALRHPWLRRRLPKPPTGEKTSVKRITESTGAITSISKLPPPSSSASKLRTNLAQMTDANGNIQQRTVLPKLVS

SMILES | assay | setting | quantity | result
O=C(O)c1ccc2c(c1)nc(Nc1ccc3ccccc3c1)c1ncncc12 | enzyme activity, inhibitor, radiometric | 1 µM | remaining activity | 1%
Cn1cnc(Br)c1C1=CN(c2ncnc3[nH]cnc23)CCS1 | enzyme activity, inhibitor, radiometric | 2 µM | inhibition | 98.3%
CCCCN(CCCC)C(=O)CN1C[C@@H](c2cc(OC)c3c(c2)OCO3)[C@H](C(=O)O)[C@H]1CC(C)(C)CCC | cell-free assay, competition with immobilised ligand | 1 µM | remaining binding | 82.9%
CS(=O)(=O)CCNCc1ccc(-c2ccc3ncnc(Nc4ccc(OCc5cccc(F)c5)c(Cl)c4)c3c2)o1 | cell-free assay | 0.5 µM | remaining signal | 102%
Cc1ccc(Nc2nccc(N(C)c3ccc4c(C)n(C)nc4c3)n2)cc1S(N)(=O)=O | enzyme activity, inhibitor | 0.3 µM | inhibition | -8%
CN1CC(Oc2cnc(C#N)cc2-c2ccn3nc(NC(=O)C4CC4)cc3c2)C1 | enzyme activity, inhibitor | 1 µM | inhibition | 3%
O=C(O)c1ccc2c(c1)nc(Nc1ccc(F)c(Cl)c1)c1ccncc12 | enzyme activity, inhibitor, radiometric | 1 µM | remaining activity | 5%
Cc1cc(NC(=O)c2cccc3cc(-c4cccc5[nH]nc(N)c45)ccc23)ccc1F | enzyme activity, inhibitor | 0.1 µM | activity vs control | 98%
C[S+]([O-])c1ccc(-c2nc(-c3ccncc3)c(-c3ccc(F)cc3)[nH]2)cc1 (stereo not shown) | cell-free assay | 0.5 µM | remaining signal | 98.7%
COc1cccc(CCNc2nc3cc(C(=O)O)ccc3c3cncnc23)c1 | enzyme activity, inhibitor, radiometric | 1 µM | remaining activity | 59%
O=C(N1CCS(=O)(=O)CC1)N1C[C@H](c2ccc(OC(F)(F)F)cc2)C[C@H](c2nc(C3CC3)no2)C1 | cell-free assay, competition with immobilised ligand | 1 µM | remaining binding | 100%
FC(F)(F)Oc1cccc(-c2cnc3ccc(-c4ccncc4)nn23)c1 | enzyme activity, inhibitor, radiometric | 5 µM | activity vs control | 46%
CCN(CC)CCNC(=O)c1c(C)[nH]c(/C=C2\C(=O)Nc3ccc(F)cc32)c1C | enzyme activity, inhibitor | 0.3 µM | inhibition | -5%
O=C(O)c1cc(-c2ccc(C3CCNCC3)cc2)c2ccc(-c3ccc(C(F)(F)F)cc3)cc2c1 | cell-free assay, competition with immobilised ligand | 1 µM | remaining binding | 100%
O=C(O)c1ccc2c(c1)nc(NCCc1cccc(Cl)c1)c1ccncc12 | enzyme activity, inhibitor, radiometric | 1 µM | remaining activity | 29%
Cc1ccc(NC(=O)c2ccc(CN3CCN(C)CC3)cc2)cc1Nc1nc(-c2cccnc2)cs1 | cell-free assay | 0.5 µM | remaining signal | 109%
CSc1cccnc1N1CCN(Cc2nc3ccccc3[nH]2)CC1 | cell-free assay, competition with immobilised ligand | 1 µM | remaining binding | 81%
O=C(O)c1ccc2c(c1)nc(Nc1ccc(Cl)cc1)c1ncncc12 | enzyme activity, inhibitor, radiometric | 1 µM | remaining activity | 33%
O=C1Nc2ccc(Cl)cc2C1=Cc1cc(Cl)c(O)c(Cl)c1 | cell-free assay | 0.5 µM | remaining signal | 94%
O=C(NCCCC1CCCCC1)c1ccc(CNC(=O)c2cnn(-c3ccccc3)c2C(F)(F)F)cc1 | cell-free assay, competition with immobilised ligand | 0.1 µM | remaining binding | 100%
O=C(O)c1ccc2c(c1)nc(Nc1ccc(F)c(Cl)c1)c1ncncc12 | enzyme activity, inhibitor, radiometric | 1 µM | remaining activity | 41%
Cc1c[nH]c2nccc(Oc3c(F)cc(Nc4cc(Cl)nc(N)n4)cc3F)c12 | cell-free assay, competition with immobilised ligand | 0.1 µM | remaining binding | 100%
CCCS(=O)(=O)Nc1ccc(F)c(C(=O)c2c[nH]c3ncc(-c4ccc(Cl)cc4)cc23)c1F | enzyme activity, inhibitor | 1 µM | inhibition | < 10%
N#Cc1cccc(Nc2nc3cc(C(=O)O)ccc3c3cncnc23)c1 | enzyme activity, inhibitor, radiometric | 1 µM | remaining activity | 55%
Cc1nc(Cc2cccc(C(F)(F)F)c2)sc1-c1ccc(C(N)=O)nc1 | cell-free assay, competition with immobilised ligand | 1 µM | remaining binding | 90%
O=C(O)c1ccc2c(c1)nc(NCCc1ccccc1)c1ncncc12 | enzyme activity, inhibitor, radiometric | 1 µM | remaining activity | 45%
NS(=O)(=O)c1cc(NC(=O)Cc2ccccc2)ccc1Oc1cccc(Cl)c1 | cell-free assay, competition with immobilised ligand | 1 µM | remaining binding | 100%
Cn1cncc1C1=CN(c2ncnc3[nH]cnc23)CCS1 | enzyme activity, inhibitor, radiometric | 2 µM | inhibition | 91.2%
